Drawing on ChEMBL document CHEMBL1154850, “Dragonamide E, a modified linear lipopeptide from Lyngbya majuscula with antileishmanial activity” (J Nat Prod, 2010), this text covers IC50 for six molecules.

Square brackets hold non-standard residues; d marks the D form. Peptide text beside a SMILES is read from it. * marks the point of attachment. NMeF = CN[C@@H](Cc1ccccc1)C(=O)O; NMeV = CN[C@H](C(=O)O)C(C)C; X1 = C#CCCCC[C@H](C)C(=O)*; X2 = C#CCCC/C=C(\C)C(=O)* Bounds are passed on as bounds.

Format in all cases: functional, organism-based
In one assay the test system is Leishmania donovani. Kind of assay: Antileishmanial activity against Leishmania donovani LD-1S/MHOM/SD/00-1S amastigotes after 72 hrs by PicoGreen fluorescence assay. A digest of the protocol: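 Axenic amastigotes of WHO reference strain LD-1S/MHOM/SD/00-strain 1S; assay run as in earlier work.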
The next assay deals with Plasmodium falciparum. Kind of assay: Antimalarial activity against chloroquine-resistant Plasmodium falciparum Indochina W2 infected human erythrocytes assessed as uptake of PicoGreen after 48 hrs. To be noted: Indochina W2, 48 h.
The subject of the next assay is Trypanosoma cruzi. Kind of assay: Antiparasitic activity against Trypanosoma cruzi Tulahuen C4 infected african green monkey Vero cells expressing beta-galctosidase after 5 days. Particulars: 120 h. A digest of the protocol:
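Parasite is a transgenic β-galactosidase-expressing Trypanosoma cruzi, Tulahuen strain clone C4; assay run as in earlier work.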

As usually defined, the IC50 is the midpoint of a concentration-inhibition curve. As for `C[C@@H]1[C@H](O)[C@@H](C)/C=C/C=C/C=C/C=C/C=C/C=C/C=C/[C@H](O[C@@H]2O[C@H](C)[C@@H](O)[C@H](N)[C@@H]2O)C[C@@H]2O[C@](O)(C[C@@H](O)C[C@@H](O)[C@H](O)CC[C@@H](O)C[C@@H](O)CC(=O)O[C@H]1C)C[C@H](O)[C@H]2C(=O)O` [AMPHOTERICIN B], 0.1 µM corresponded to half-maximal inhibition in the assay with Leishmania donovani (IC50).

In the case of `C#CCCCC[C@H](C)C(=O)N(C)[C@H](C(=O)N(C)[C@H](C(=O)N(C)[C@H](C(=O)N(C)[C@@H](Cc1ccccc1)C(N)=O)C(C)C)C(C)C)C(C)C` [DRAGONAMIDE A] (X1-[NMeV][NMeV][NMeV][NMeF]-NH2), the IC50 in the assay with Leishmania donovani is 6.5 µM; with Plasmodium falciparum it was over 10 µM; in the assay on Trypanosoma cruzi, over 10 µM.

As to `C#CCCCC[C@H](C)C(=O)N(C)[C@H](C(=O)N(C)[C@H](C(=O)N(C)[C@H](C(=O)N(C)[C@H](C(N)=O)C(C)C)C(C)C)C(C)C)C(C)C` [DRAGONAMIDE B] (X1-[NMeV][NMeV][NMeV][NMeV]-NH2), the IC50 with Leishmania donovani, in the assay with Plasmodium falciparum and in the assay with Trypanosoma cruzi was over 10 µM throughout.

Turning to `C#CCCC/C=C(\C)C(=O)N(C)[C@H](C(=O)N(C)[C@H](C(=O)N(C)[C@H](C(=O)N(C)[C@@H](Cc1ccccc1)C(N)=O)C(C)C)C(C)C)C(C)C` [DRAGONAMIDE E] (X2-[NMeV][NMeV][NMeV][NMeF]-NH2), the IC50 with Leishmania donovani is 5.1 µM; in the assay on Plasmodium falciparum it was over 10 µM; in the assay with Trypanosoma cruzi, over 10 µM.

For `C/C(=C\C=C\C[C@H](C)C(Cl)(Cl)Cl)C(=O)N[C@H](c1nccs1)C(C)C` [HERBAMIDE B], the IC50 in the assay on Leishmania donovani was 5.9 µM; with Plasmodium falciparum it was over 10 µM; in the assay on Trypanosoma cruzi it was over 10 µM.

For the molecule `CC1CS(=O)(=O)CCN1/N=C/c1ccc([N+](=O)[O-])o1` (centres undefined) [NIFURTIMOX], in the assay on Trypanosoma cruzi, the IC50 turned out to be 13.5 µM.
